In assay [1] the target is T1, Melanocortin receptor 3 (Homo sapiens, UniProt P41968). Kind of assay: Agonist activity against human Melanocortin 3 receptor at 10 uM.
Assay [2] has as its target T2, Melanocortin receptor 4 (Homo sapiens, UniProt P32245). Description: Agonist activity against human Melanocortin 4 receptor at 10 uM.
Assay [3] addresses T3, Melanocortin receptor 5 (Homo sapiens, UniProt P33032). Description: Agonist activity against human Melanocortin 5 receptor at 10 uM.
For assay [4], the target named is T2, Melanocortin receptor 4. Description: Intracellular cAMP accumulation in Melanocortin 4 receptor functional assay.
For assay [5], the target named is T1, Melanocortin receptor 3. Description: Intracellular cAMP accumulation in human Melanocortin 3 receptor functional assay. A general note: Cyclic AMP is a second messenger, typically raised through Gs and lowered through Gi signalling.
The target in assay [6] is T1, Melanocortin receptor 3. Description: Binding affinity against human Melanocortin 3 receptor by gamma-MCH displacement. In short, it runs like this:
(§1)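 Competition binding on intact HEK293 cells stably expressing the human receptor, seeded 50000 cells/well 48 h earlier. Lysates were gamma-counted. Ki came from competition curves; mean of duplicate experiments in triplicate.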

The target in assay [7] is T3, Melanocortin receptor 5. Kind of assay: Binding affinity against human Melanocortin 5 receptor by gamma-MCH displacement. Put shortly: as §1
For assay [8], the target named is T3, Melanocortin receptor 5. Kind of assay: Intracellular cAMP accumulation in human Melanocortin 5 receptor functional assay.
In assay [9] the target is T2, Melanocortin receptor 4. Description: Binding affinity against Melanocortin 4 receptor by gamma-MCH displacement. Put shortly:
as §1

Square brackets hold non-standard residues; d marks the D form. Peptide text beside a SMILES is read from it. d2Nal = N[C@H](Cc1ccc2ccccc2c1)C(=O)O; Nle = CCCC[C@H](N)C(=O)O

In general, EC50 refers to the concentration needed to bring the measured effect to its halfway point. Low readings indicate a more potent agent, high ones a less potent agent. A word on the Ki: it is a dissociation constant, usually derived from enzyme kinetics or from competition with a known ligand. The low end stands for tighter binding, the high end for weaker binding.

T2 sequence (P32245 whole entry): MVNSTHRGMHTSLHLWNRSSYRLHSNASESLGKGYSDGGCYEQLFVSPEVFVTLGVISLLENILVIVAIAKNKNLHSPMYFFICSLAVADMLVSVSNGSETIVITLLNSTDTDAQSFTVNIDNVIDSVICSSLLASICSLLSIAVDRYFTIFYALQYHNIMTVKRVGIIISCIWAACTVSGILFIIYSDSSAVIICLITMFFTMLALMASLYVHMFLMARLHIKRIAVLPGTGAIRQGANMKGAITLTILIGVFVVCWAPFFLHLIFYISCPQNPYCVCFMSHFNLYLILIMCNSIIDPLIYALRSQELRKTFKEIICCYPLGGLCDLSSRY
T1 sequence (P41968 whole entry): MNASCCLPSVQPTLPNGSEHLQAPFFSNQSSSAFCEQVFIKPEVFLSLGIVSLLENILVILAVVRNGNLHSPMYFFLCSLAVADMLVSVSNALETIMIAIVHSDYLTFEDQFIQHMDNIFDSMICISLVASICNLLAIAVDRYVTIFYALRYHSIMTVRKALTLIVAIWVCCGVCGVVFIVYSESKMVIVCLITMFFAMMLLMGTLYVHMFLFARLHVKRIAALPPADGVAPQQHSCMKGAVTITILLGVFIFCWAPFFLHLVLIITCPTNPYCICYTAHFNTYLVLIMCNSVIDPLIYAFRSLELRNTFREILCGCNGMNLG
T3 sequence (P33032 whole entry): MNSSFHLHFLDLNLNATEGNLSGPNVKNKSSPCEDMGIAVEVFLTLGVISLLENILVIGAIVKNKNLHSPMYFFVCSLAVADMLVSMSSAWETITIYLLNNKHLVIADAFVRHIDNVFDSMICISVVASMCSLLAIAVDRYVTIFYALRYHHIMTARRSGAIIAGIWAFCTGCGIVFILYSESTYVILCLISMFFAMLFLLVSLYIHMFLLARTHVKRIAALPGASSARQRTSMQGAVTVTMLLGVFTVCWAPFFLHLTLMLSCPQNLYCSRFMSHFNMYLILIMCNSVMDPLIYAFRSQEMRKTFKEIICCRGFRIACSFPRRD

As for `CCCC[C@H](NC(=O)[C@@H](NC(=O)[C@@H](N)Cc1ccc(O)cc1)C(C)C)C(=O)N[C@H]1CC(=O)NCCCC[C@H](C(=O)N[C@@H](CCCN=C(N)N)C(=O)N[C@@H](Cc2ccccc2)C(=O)NCC(N)=O)NC(=O)[C@@H](Cc2c[nH]c3ccccc23)NC(=O)[C@H](CCCN=C(N)N)NC(=O)[C@@H](Cc2ccccc2)NC(=O)[C@H](Cc2c[nH]cn2)NC1=O`, the Activity on Melanocortin receptor 3 [1], on Melanocortin receptor 4 [2] and on Melanocortin receptor 5 [3] was 100% throughout.

Consider `CC(C)[C@H](NC(=O)[C@@H](N)Cc1ccc(O)cc1)C(=O)N[C@H]1C(=O)NCC(=O)N[C@@H](Cc2c[nH]cn2)C(=O)N[C@H](Cc2ccccc2)C(=O)N[C@@H](CCCN=C(N)N)C(=O)N[C@@H](Cc2c[nH]c3ccccc23)C(=O)N[C@H](C(=O)N[C@@H](CCCN=C(N)N)C(=O)N[C@@H](Cc2ccccc2)C(=O)NCC(N)=O)CSSC1(C)C`, for which the Activity on Melanocortin receptor 3 [1] worked out at 77%.

Turning to `CCCC[C@H](NC(=O)[C@@H](NC(=O)[C@@H](N)Cc1ccc(O)cc1)C(C)C)C(=O)NCC(=O)N[C@@H](Cc1c[nH]cn1)C(=O)N[C@H](Cc1ccc2ccccc2c1)C(=O)N[C@@H](CCCN=C(N)N)C(=O)N[C@H](Cc1ccc2ccccc2c1)C(=O)N[C@@H](CC(=O)O)C(=O)N[C@@H](CCCN=C(N)N)C(=O)N[C@@H](Cc1ccccc1)C(=O)NCC(N)=O`, the EC50 at Melanocortin receptor 4 [4] is 44 nM; on Melanocortin receptor 3 [5], 12 nM; at Melanocortin receptor 5 [8] it was over 10000 nM. Besides, the inhibition constant (Ki) at Melanocortin receptor 3 [6] is 12 nM; on Melanocortin receptor 5 [7], over 4800 nM; at Melanocortin receptor 4 [9] it was 4.6 nM. The Activity was 40% at Melanocortin receptor 3 [1] and 100% on Melanocortin receptor 4 [2].

As to `CC(C)[C@H](NC(=O)[C@@H](N)Cc1ccc(O)cc1)C(=O)NC1CSSCC(C(=O)N[C@@H](CCCN=C(N)N)C(=O)N[C@@H](Cc2ccccc2)C(=O)NCC(N)=O)NC(=O)[C@H](Cc2c[nH]c3ccccc23)NC(=O)[C@H](CCCN=C(N)N)NC(=O)[C@@H](Cc2ccccc2)NC(=O)[C@H](Cc2c[nH]cn2)NC(=O)CNC1=O` (stereo in doubt), the EC50 was 250 nM at Melanocortin receptor 4 [4], over 10000 nM on Melanocortin receptor 3 [5] and over 10000 nM on Melanocortin receptor 5 [8]. In addition, the inhibition constant (Ki) on Melanocortin receptor 3 [6] was over 10000 nM; at Melanocortin receptor 5 [7], over 3900 nM; at Melanocortin receptor 4 [9] it was 460 nM. In addition, on Melanocortin receptor 4 [2], the Activity was determined as 46%.

In the case of `CCCC[C@H](NC(=O)[C@@H](NC(=O)[C@@H](N)Cc1ccc(O)cc1)C(C)C)C(=O)NCC(=O)N[C@@H](Cc1c[nH]cn1)C(=O)N[C@@H](Cc1ccccc1)C(=O)N[C@@H](CCCN=C(N)N)C(=O)N[C@H](Cc1ccc2ccccc2c1)C(=O)N[C@@H](CC(=O)O)C(=O)N[C@@H](CCCN=C(N)N)C(=O)N[C@@H](Cc1ccccc1)C(=O)NCC(N)=O`, the EC50 on Melanocortin receptor 4 [4] was over 10000 nM; at Melanocortin receptor 3 [5] it was 2400 nM; at Melanocortin receptor 5 [8], 28 nM. Further, the inhibitory constant (Ki) amounted to 15 nM on Melanocortin receptor 3 [6], 17 nM on Melanocortin receptor 5 [7] and 1.5 nM on Melanocortin receptor 4 [9]. Besides, the Activity at Melanocortin receptor 3 [1] is 31%; at Melanocortin receptor 5 [3] it was 80%.

`CCCC[C@H](NC(=O)[C@@H](NC(=O)[C@@H](N)Cc1ccc(O)cc1)C(C)C)C(=O)NCC(=O)N[C@@H](CCN)C(=O)N[C@@H](Cc1ccccc1)C(=O)N[C@@H](CCCN=C(N)N)C(=O)N[C@H](Cc1ccc2ccccc2c1)C(=O)N[C@@H](CC(=O)O)C(=O)N[C@@H](CCCN=C(N)N)C(=O)N[C@@H](Cc1ccccc1)C(=O)NCC(N)=O` came in with an Activity on Melanocortin receptor 5 [3] of 100%.

Turning to `CC(C)[C@H](NC(=O)[C@@H](N)Cc1ccc(O)cc1)C(=O)N[C@@H]1CSSC[C@@H](C(=O)N[C@@H](CCCN=C(N)N)C(=O)N[C@@H](Cc2ccccc2)C(=O)NCC(N)=O)NC(=O)[C@H](Cc2c[nH]c3ccccc23)NC(=O)[C@H](CCCN=C(N)N)NC(=O)[C@@H](Cc2ccccc2)NC(=O)[C@H](Cc2c[nH]cn2)NC(=O)CNC1=O`, the Activity was determined as 93% on Melanocortin receptor 3 [1], 92% on Melanocortin receptor 4 [2] and 16% at Melanocortin receptor 5 [3].

Turning to `CCCC[C@H](NC(=O)[C@@H](NC(=O)[C@@H](N)Cc1ccc(O)cc1)C(C)C)C(=O)NCC(=O)N1CCC[C@H]1C(=O)N[C@H](Cc1ccc2ccccc2c1)C(=O)N[C@@H](CCCN=C(N)N)C(=O)N[C@@H](Cc1c[nH]c2ccccc12)C(=O)N[C@@H](CC(=O)O)C(=O)N[C@@H](CCCN=C(N)N)C(=O)N[C@@H](Cc1ccccc1)C(=O)NCC(N)=O` (H-YV[Nle]GP[d2Nal]RWDRFG-NH2), the Ki on Melanocortin receptor 3 [6] turned out to be 0.2 nM; on Melanocortin receptor 5 [7], 14 nM; on Melanocortin receptor 4 [9], 0.22 nM. For the same molecule, the values for the Activity on Melanocortin receptor 3 [1] and at Melanocortin receptor 4 [2] were 70% and 100%, respectively.

Consider `CCCC[C@H](NC(=O)[C@@H](NC(=O)[C@@H](N)Cc1ccc(O)cc1)C(C)C)C(=O)NCC(=O)N[C@@](C)(Cc1ccccc1)C(=O)N[C@@H](Cc1ccccc1)C(=O)N[C@@H](CCCN=C(N)N)C(=O)N[C@H](Cc1ccc2ccccc2c1)C(=O)N[C@@H](CC(=O)O)C(=O)N[C@@H](CCCN=C(N)N)C(=O)N[C@@H](Cc1ccccc1)C(=O)NCC(N)=O`, for which the concentration for a half-maximal effect (EC50) at Melanocortin receptor 4 [4] turned out to be 53 nM; at Melanocortin receptor 3 [5], 150 nM; at Melanocortin receptor 5 [8], 210 nM. The Ki on Melanocortin receptor 3 [6] amounted to 1400 nM; on Melanocortin receptor 5 [7] it was 3300 nM; at Melanocortin receptor 4 [9], 1300 nM. The Activity on Melanocortin receptor 3 [1] is 40%; at Melanocortin receptor 4 [2], 80%; at Melanocortin receptor 5 [3], 40%.

The values above are taken from ChEMBL document CHEMBL1144940 (J Med Chem, 2003).
